The values that follow come from ChEMBL document CHEMBL1131343, “Nonpeptide cyclic cyanoguanidines as HIV-1 protease inhibitors: synthesis, structure-activity relationships, and X-ray crystal structure studies” (J Med Chem, 1998).

Test [1] has as its system Human immunodeficiency virus 1. The experiment in a line: The antiviral potency (IC90) was assessed by measuring their effect on the accumulation of viral RNA transcripts on HIV-1 RF infected MT-2 cells. In kind it is functional. Conditions: Human immunodeficiency virus 1, MT2. A digest of the protocol: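 HIV-1 RF infection of MT-2 cells; the read-out is viral RNA transcript accumulation measured 3 days after infection. IC90 is taken from this read-out.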

Test [2] addresses Human immunodeficiency virus type 1 protease (Human immunodeficiency virus 1, UniProt Q72874). As to the kind of experiment: Binding affinity for HIV-1 protease enzyme was measured by using fluorescent peptide substrate.

In test [1], `N#CN=C1N(Cc2cccc(OCc3ccccc3)c2)[C@H](Cc2ccccc2)[C@H](O)[C@@H](O)[C@@H](Cc2ccccc2)N1Cc1cccc(OCc2ccccc2)c1` came in with an IC90 greater than 67300 nM. Affinity in test [2] was put at a Ki of 1370 nM.

As for `CC(C)CCN1C(=O)N(CCC(C)C)[C@H](Cc2ccccc2)[C@H](O)[C@@H](O)[C@H]1Cc1ccccc1`, it took 4300 nM to reach the 90% level in test [1] (IC90).

`N#CN=C1N(Cc2ccc(O)cc2)[C@H](Cc2ccccc2)[C@H](O)[C@@H](O)[C@@H](Cc2ccccc2)N1Cc1ccc(O)cc1` yielded an IC90 in test [1] of 250 nM. This molecule also had a Ki in test [2] of 2.6 nM.

In test [1], `CCCCN1C(=NC#N)N(CCCC)[C@H](Cc2ccccc2)[C@H](O)[C@@H](O)[C@H]1Cc1ccccc1` gave an IC90 of 2600 nM. The affinity in test [2] corresponds to a Ki of 2.7 nM.

In test [1], `N#CN=C1N(Cc2cccc(C#N)c2)[C@H](Cc2ccccc2)[C@H](O)[C@@H](O)[C@@H](Cc2ccccc2)N1Cc1cccc(C#N)c1` returned an IC90 of 3100 nM. The molecule also showed a Ki in test [2] of 27 nM.

On to `N#CN=C1N(Cc2ccc(N)cc2)[C@H](Cc2ccccc2)[C@H](O)[C@@H](O)[C@@H](Cc2ccccc2)N1Cc1ccc(N)cc1`, for which it took 2300 nM to reach the 90% level in test [1] (IC90). In addition, affinity in test [2] was put at a Ki of 25 nM.

As to `O=C1N(Cc2ccc(OCc3ccccc3)cc2)[C@H](Cc2ccccc2)[C@H](O)[C@@H](O)[C@@H](Cc2ccccc2)N1Cc1ccc(OCc2ccccc2)cc1`, in test [1], the IC90 is greater than 70000 nM. The same molecule displayed a Ki in test [2] of 542 nM.

Regarding `CC(C)=CCN1C(=O)N(CC=C(C)C)[C@H](Cc2ccccc2)[C@H](O)[C@@H](O)[C@H]1Cc1ccccc1`, in test [1], the 90% effect level (IC90) was put at 860 nM. This molecule also showed a Ki in test [2] of 1.6 nM.

Regarding `N#CN=C1N(CC2CCCCC2)[C@H](Cc2ccccc2)[C@H](O)[C@@H](O)[C@@H](Cc2ccccc2)N1CC1CCCCC1`, the 90% effect level in test [1] (IC90) was put at 1100 nM. For the same molecule, the affinity in test [2], expressed as Ki, was 5.7 nM.

`N#Cc1cccc(CN2C(=O)N(Cc3cccc(C#N)c3)[C@H](Cc3ccccc3)[C@H](O)[C@@H](O)[C@H]2Cc2ccccc2)c1` yielded a 90% effect concentration (IC90) in test [1] of 2200 nM.

With `N#CN=C1N(Cc2cccc([N+](=O)[O-])c2)[C@H](Cc2ccccc2)[C@H](O)[C@@H](O)[C@@H](Cc2ccccc2)N1Cc1cccc([N+](=O)[O-])c1`, in test [1], the IC90 came out at 17700 nM. Also, the affinity in test [2], expressed as Ki, was 89 nM.

In the case of `N#CN=C1N(Cc2ccc(CO)cc2)[C@H](Cc2ccccc2)[C@H](O)[C@@H](O)[C@@H](Cc2ccccc2)N1Cc1ccc(CO)cc1`, the IC90 in test [1] turned out to be 3200 nM. In test [2], the Ki came out at 11 nM.

The molecule `N#CN=C1N(CC2CCCC2)[C@H](Cc2ccccc2)[C@H](O)[C@@H](O)[C@@H](Cc2ccccc2)N1CC1CCCC1` returned an IC90 in test [1] of 350 nM. In test [2], this molecule registered a Ki of 1.5 nM.

As to `C=CCN1C(=NC#N)N(CC=C)[C@H](Cc2ccccc2)[C@H](O)[C@@H](O)[C@H]1Cc1ccccc1`, the IC90 in test [1] worked out at 51000 nM. In addition, the Ki in test [2] turned out to be 37 nM.

The molecule `N#CN=C1N(Cc2cccc(N)c2)[C@H](Cc2ccccc2)[C@H](O)[C@@H](O)[C@@H](Cc2ccccc2)N1Cc1cccc(N)c1` displayed an IC90 in test [1] of 500 nM. The molecule also yielded a Ki in test [2] of 7.4 nM.

In test [1], `N#CN=C1N(Cc2cccc(O)c2)[C@H](Cc2ccccc2)[C@H](O)[C@@H](O)[C@@H](Cc2ccccc2)N1Cc1cccc(O)c1` had a 90% effect concentration (IC90) of 130 nM. In test [2], this molecule came in with an inhibitory constant (Ki) of 0.72 nM.

In the case of `Nc1ccc(CN2C(=O)N(Cc3ccc(N)cc3)[C@H](Cc3ccccc3)[C@H](O)[C@@H](O)[C@H]2Cc2ccccc2)cc1`, the IC90 in test [1] stood at 110 nM. The same molecule showed a Ki in test [2] of 1.1 nM.

As for `NC(=O)NC1=N[C@H](Cc2ccccc2)[C@H](O)[C@@H](O)[C@@H](Cc2ccccc2)N1`, in test [1], the IC90 was greater than 142000 nM. The molecule further showed a Ki in test [2] greater than 12500 nM.

With `CC(C)CCN1C(=NC#N)N(CCC(C)C)[C@H](Cc2ccccc2)[C@H](O)[C@@H](O)[C@H]1Cc1ccccc1`, in test [1], the IC90 came to 1100 nM. Also, the affinity in test [2], expressed as Ki, was 3.8 nM.

For the molecule `N#CN=C1N(Cc2ccc(C#N)cc2)[C@H](Cc2ccccc2)[C@H](O)[C@@H](O)[C@@H](Cc2ccccc2)N1Cc1ccc(C#N)cc1`, in test [1], the IC90 was 7700 nM. This molecule came in with an inhibition constant Ki in test [2] of 128 nM.

`N#CN=C1N(Cc2cccc(CO)c2)[C@H](Cc2ccccc2)[C@H](O)[C@@H](O)[C@@H](Cc2ccccc2)N1Cc1cccc(CO)c1` displayed an IC90 in test [1] of 590 nM. Also, in test [2], the inhibition constant (Ki) came to 1.7 nM.

`N#CN=C1N(Cc2ccccc2)[C@H](Cc2ccccc2)[C@H](O)[C@@H](O)[C@@H](Cc2ccccc2)N1Cc1ccccc1`: the IC90 in test [1] amounted to 3800 nM. This molecule also returned a Ki in test [2] of 20 nM.

`O=C1N(CC2CCCCC2)[C@H](Cc2ccccc2)[C@H](O)[C@@H](O)[C@@H](Cc2ccccc2)N1CC1CCCCC1` yielded an IC90 in test [1] of 96000 nM.

On to `N#CN=C1N(Cc2ccc(OCc3ccccc3)cc2)[C@H](Cc2ccccc2)[C@H](O)[C@@H](O)[C@@H](Cc2ccccc2)N1Cc1ccc(OCc2ccccc2)cc1`, for which the IC90 in test [1] came to 67300 nM. Affinity in test [2] was put at a Ki of 900 nM.

`N#CN=C1N(Cc2ccc3ccccc3c2)[C@H](Cc2ccccc2)[C@H](O)[C@@H](O)[C@@H](Cc2ccccc2)N1Cc1ccc2ccccc2c1` showed an IC90 in test [1] greater than 79000 nM. The same molecule yielded a Ki in test [2] of 22 nM.

As to `O=C1N(Cc2ccc3ccccc3c2)[C@H](Cc2ccccc2)[C@H](O)[C@@H](O)[C@@H](Cc2ccccc2)N1Cc1ccc2ccccc2c1`, in test [1], the 90% effect level (IC90) was put at 3900 nM. Moreover, the affinity in test [2] corresponds to a Ki of 0.31 nM.

`O=C1N[C@H](Cc2ccccc2)[C@H](O)[C@@H](O)[C@@H](Cc2ccccc2)N1`: the Ki in test [2] was determined as 267 nM.

In test [1], `CC(C)=CCN1C(=NC#N)N(CC=C(C)C)[C@H](Cc2ccccc2)[C@H](O)[C@@H](O)[C@H]1Cc1ccccc1` gave an IC90 of 4700 nM. Besides, the affinity in test [2] corresponds to a Ki of 30 nM.

For `O=C1N(Cc2cccc(OCc3ccccc3)c2)[C@H](Cc2ccccc2)[C@H](O)[C@@H](O)[C@@H](Cc2ccccc2)N1Cc1cccc(OCc2ccccc2)c1`, in test [1], the IC90 is greater than 70000 nM. The Ki in test [2] is 340 nM.

In test [1], `CCCN1C(=NC#N)N(CCC)[C@H](Cc2ccccc2)[C@H](O)[C@@H](O)[C@H]1Cc1ccccc1` registered an IC90 of 7400 nM. This molecule also yielded a Ki in test [2] of 14 nM.

In the case of `O=C1N(Cc2ccc(O)cc2)[C@H](Cc2ccccc2)[C@H](O)[C@@H](O)[C@@H](Cc2ccccc2)N1Cc1ccc(O)cc1`, it took 32 nM to reach the 90% level in test [1] (IC90).

For `N#CN=C1N(Cc2ccc([N+](=O)[O-])cc2)[C@H](Cc2ccccc2)[C@H](O)[C@@H](O)[C@@H](Cc2ccccc2)N1Cc1ccc([N+](=O)[O-])cc1`, the IC90 in test [1] worked out at 19300 nM. This molecule gave a Ki in test [2] of 67 nM.

On to `N#Cc1ccc(CN2C(=O)N(Cc3ccc(C#N)cc3)[C@H](Cc3ccccc3)[C@H](O)[C@@H](O)[C@H]2Cc2ccccc2)cc1`, for which the IC90 in test [1] came to 5800 nM. In test [2], this molecule returned a Ki of 52 nM.

Consider `N#CN=C1N(CC2CC2)[C@H](Cc2ccccc2)[C@H](O)[C@@H](O)[C@@H](Cc2ccccc2)N1CC1CC1`, for which the IC90 in test [1] was found to be 5000 nM. Further, the affinity in test [2] corresponds to a Ki of 22 nM.

In turn, `N#CN=C1N(CC2CCC2)[C@H](Cc2ccccc2)[C@H](O)[C@@H](O)[C@@H](Cc2ccccc2)N1CC1CCC1` came in with an IC90 in test [1] of 840 nM. In test [2], the Ki came out at 2 nM.

Molecule `O=C1N(Cc2ccc([N+](=O)[O-])cc2)[C@H](Cc2ccccc2)[C@H](O)[C@@H](O)[C@@H](Cc2ccccc2)N1Cc1ccc([N+](=O)[O-])cc1` gave an IC90 in test [1] of 8400 nM. The molecule further had a Ki in test [2] of 32 nM.

Molecule `O=C1N(Cc2ccc(CO)cc2)[C@H](Cc2ccccc2)[C@H](O)[C@@H](O)[C@@H](Cc2ccccc2)N1Cc1ccc(CO)cc1` [DMP-323] had an IC90 in test [1] of 57 nM.

In test [1], `Nc1cccc(CN2C(=O)N(Cc3cccc(N)c3)[C@H](Cc3ccccc3)[C@H](O)[C@@H](O)[C@H]2Cc2ccccc2)c1` [MOZENAVIR] showed a concentration for an effect of 90% (IC90) of 130 nM. Moreover, in test [2], the Ki was determined as 0.28 nM.
